Measurements of several laboratories.

O=c1nc(N2CCN(CC3CCCCC3)CC2)sc2c([N+](=O)[O-])cc(C(F)(F)F)cc12
concentration (CD-1 mouse, lung; intravenous, 10 mg/kg, 15 min): 2830 ng/mL

O=C(O)C1CCN(c2ncc(-c3ccc4c(c3)OCCCO4)s2)CC1
concentration (male Swiss mouse, plasma; oral, 30 mg/kg, 2 h, single dose): 5990 ng/mL

CC(C)(Nc1nc(-c2ccccn2)nc2ccccc12)c1ccccn1
concentration (female BALB/c mouse, plasma; intravenous, 1 mg/kg, 1 h): 487 ng/mL

CC(C)Cc1nn(C)c(=O)c2c(SCCCO)n(Cc3cccc4ccccc34)cc12
concentration (mouse, plasma; intraperitoneal, 20 mg/kg, 7 days, single dose): 0 nM

COc1cc(F)c([C@@H]2CNC(=O)[C@H]2NC(=O)Nc2ccccc2)c(F)c1
concentration (C57BL/6 mouse, plasma; oral, 3 mg/kg, 2 h): 84 nM

COc1cc(C)c(Sc2cnc(NC(=O)c3ccc(N4CCN(CCCCCCCNC(=O)COc5cccc6c5C(=O)N(C5CCC(=O)NC5=O)C6=O)CC4)cc3)s2)cc1C(=O)N1CCN(C(C)=O)CC1 (stereo not drawn)
concentration (male C57BL/6 mouse, plasma; intraperitoneal, 10 mg/kg, 8 h, single dose): ~100 nM

O=S(=O)(c1cccc(C(F)(F)F)c1)N1CCc2ccc(OCc3c(F)cncc3Cl)cc21
concentration (mouse, plasma; intraperitoneal, 10 mg/kg, 2 h): 410 nM

CC(C)CN(C[C@@H](O)[C@H](Cc1ccccc1)NC(=O)O[C@H]1CO[C@H]2OCC[C@H]21)S(=O)(=O)c1ccc(N)cc1
concentration (BALB/c mouse, brain; intravenous, 2.5 mg/kg, 3 h): 1.19 ng/g

CC(C)Oc1cccc(-c2cnc(N3CCC(C(N)=O)CC3)s2)c1
concentration (male Swiss mouse, plasma; oral, 30 mg/kg, 30 min, single dose): 416 ng/mL

Cc1ccc(-c2cccc3cnc(Nc4ccc(C(=O)N5CCOCC5)cc4)nc23)cn1
concentration (mouse, plasma; intraperitoneal, 10 mg/kg, 2 h): 0 nM

O=S(=O)(c1cccc(C(F)(F)F)c1)N1c2cc(OCc3c(Cl)cncc3Cl)ccc2CC1C(F)(F)F (stereo not drawn)
concentration (mouse, plasma; intraperitoneal, 10 mg/kg, 2 h): 600 nM

O=C(N/N=C/c1ccc2ccccc2c1)c1ccc(O)cc1
concentration (male C57BL/6 mouse, plasma; intraperitoneal, 30 mg/kg, 2 h): ~200 nM

c1ccc(-c2nc(N3CCC(c4ccccn4)C3)c3ccccc3n2)nc1 (stereo not drawn)
concentration (female BALB/c mouse, plasma; oral, 50 mg/kg, 2 h): 2730 ng/mL

CN(C(=O)n1cnc(-c2ccc[n+]([O-])c2)c1)C1CCCCC1
concentration (male CD-1 mouse, plasma; oral, 10 mg/kg, 8 h): 83 ng/mL

O=c1cc(-c2ccccc2)oc2c(O)c(O)ccc12
concentration (male CD-1 mouse, brain; oral, 50 mg/kg, 30 min): 18 ng/g

O=S(=O)(c1cccc(C(F)(F)F)c1)N1CCc2ccc(OCc3c(Cl)cncc3Cl)cc21
concentration (mouse, plasma; intraperitoneal, 10 mg/kg, 4 h): 620 nM

Cc1c2ccnc(C(=O)N[C@H](C)CN(C)C)c2cc2c3cc(O)ccc3n(C)c12
concentration (male C57BL/6 mouse, plasma; intraperitoneal, 10 mg/kg, 2 h, single dose): 80 nM

O=S(=O)(c1cccc(C(F)(F)F)n1)N1CCc2ccc(OCc3c(F)cccc3Cl)cc21
concentration (mouse, plasma; intraperitoneal, 10 mg/kg, 2 h): 290 nM

O=S(=O)(c1ccc(-c2ccc3nccc(Nc4ccncn4)c3c2)cc1)N1CCOCC1
concentration (female BALB/c mouse, plasma; intraperitoneal, 10 mg/kg, 8 h): 2.16 ng/mL

COc1ccc2[nH]c3c(C)c4ccnc(C(=O)N[C@H](C)CN(C)C)c4cc3c2c1
concentration (male C57BL/6 mouse, brain; intraperitoneal, 10 mg/kg, 2 h, single dose): 260 nM

CSc1cc(Oc2ccnc3[nH]c(=O)cnc23)ccc1NC(=O)Nc1cc(C(C)(C)C)nn1-c1ccccc1
concentration (BALB/c mouse, plasma; oral, 10 mg/kg/day, 14 h): ~1000 nM
